Experiments:
Rattus norvegicus [1] = assay: Effect evaluated in vivo on 5-HTP accumulation in corpus striatum at a dose 50 umol/kg (p.o.); assay type: functional
Method in brief: (§1)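 Male Sprague-Dawley rats (200–300 g) were pretreated with reserpine 5 mg/kg sc 18 h beforehand. Test drug was given at neutral pH, 5 mL/kg. Aromatic amino acid decarboxylase was blocked with NSD 1015. 5-HTP in the dissected brain region was assayed by HPLC with electrochemical detection.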

Rattus norvegicus [2] = assay: The compound was tested in vivo for locomotor activity in rats at 50 umol/kg after subcutaneous administration; assay type: functional
Method in brief: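 Male Sprague-Dawley rats received reserpine 5 mg/kg sc in the neck 18 h before testing. Test compound was given sc in the neck (n = 4). Rats were placed singly in photocell motility meters immediately after dosing, and counts were accumulated over 30 min (tests 9 a.m.–1 p.m.). Gross behaviour, including 5-HT syndrome, was observed throughout.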

Rattus norvegicus [3] = assay: Effect evaluated in vivo on 5-HTP accumulation in NE-rich hemispheres at a 0.20 dose uM/kg(sc); assay type: functional; method in brief: as §1
Rattus norvegicus [4] = assay: Effect evaluated in vivo on 5-HTP accumulation in limbic system after subcutaneous administration; assay type: functional; conditions: sc; method in brief: as §1
Rattus norvegicus [5] = assay: Effect evaluated in vivo on 5-HTP accumulation in limbic system at a dose 0.20 umol/kg (s.c.); assay type: functional; method in brief: as §1
Rattus norvegicus [6] = assay: Effect evaluated in vivo on 5-HTP accumulation in limbic system at a dose 12.5 umol/kg (p.o.); assay type: functional
Method in brief: (§2)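 Oral dosing in male Sprague-Dawley rats (200–300 g) pretreated with reserpine 5 mg/kg sc 18 h before. After decarboxylase inhibition with NSD 1015, brain 5-HTP or dopa accumulation (HPLC-electrochemical detection) indexed 5-HT synthesis, DA synthesis (limbic) or NE synthesis (hemispheres, mainly cortex).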

Rattus norvegicus [7] = assay: Effect evaluated in vivo on 5-HTP accumulation in NE-rich hemispheres after perioral administration; assay type: functional; method in brief: as §1
Rattus norvegicus [8] = assay: Effect evaluated in vivo on 5-HTP accumulation in limbic system at a dose 0.80 umol/kg (p.o.); assay type: functional; method in brief: as §2
Rattus norvegicus [9] = assay: The compound was tested in vivo for locomotor activity in rats at 50 umol/kg after perioral administration; assay type: functional
Method in brief: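 Reserpine-pretreated rats (5 mg/kg sc, 18 h before) received test compound orally. Photocell motility counts were accumulated over 30 min, and gross behaviour, including 5-HT syndrome, was observed.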

Rattus norvegicus [10] = assay: Effect evaluated in vivo on 5-HTP accumulation in corpus striatum at a dose 50 umol/kg (s.c.); assay type: functional; method in brief: as §1
Rattus norvegicus [11] = assay: Effect evaluated in vivo on 5-HTP accumulation in limbic system at a dose 50 umol/kg (p.o.); assay type: functional; method in brief: as §2
Rattus norvegicus [12] = assay: Effect evaluated in vivo on 5-HTP accumulation in corpus striatum at a dose 0.80 umol/kg (s.c.); assay type: functional; method in brief: as §1
Rattus norvegicus [13] = assay: Effect evaluated in vivo on 5-HTP accumulation in limbic system at a dose 3.1 umol/kg (p.o.); assay type: functional; method in brief: as §2
D(2) dopamine receptor = D(2) dopamine receptor (Rattus norvegicus, UniProt P61169); assay: Inhibitory activity against Dopamine receptor D2 in rats using [3H]spiperone as radioligand
Method in brief: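 Rat striatal membranes in 50 mM potassium phosphate buffer pH 7.4 were incubated with 0.5 nM [3H]spiperone for 10 min at 37 °C. Specific binding was defined with 10 μM 6,7-ADTN.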

Rattus norvegicus [14] = assay: Effect evaluated in vivo on 5-HTP accumulation in corpus striatum after subcutaneous administration; assay type: functional; conditions: sc; method in brief: as §1
[15] = target: T1, 5-hydroxytryptamine receptor 1A (Rattus norvegicus, UniProt P19327); assay: Inhibitory activity against 5-hydroxytryptamine 1A receptor in rats, using [3H]8-OH-DPAT as radioligand
T1 sequence (P19327 whole entry): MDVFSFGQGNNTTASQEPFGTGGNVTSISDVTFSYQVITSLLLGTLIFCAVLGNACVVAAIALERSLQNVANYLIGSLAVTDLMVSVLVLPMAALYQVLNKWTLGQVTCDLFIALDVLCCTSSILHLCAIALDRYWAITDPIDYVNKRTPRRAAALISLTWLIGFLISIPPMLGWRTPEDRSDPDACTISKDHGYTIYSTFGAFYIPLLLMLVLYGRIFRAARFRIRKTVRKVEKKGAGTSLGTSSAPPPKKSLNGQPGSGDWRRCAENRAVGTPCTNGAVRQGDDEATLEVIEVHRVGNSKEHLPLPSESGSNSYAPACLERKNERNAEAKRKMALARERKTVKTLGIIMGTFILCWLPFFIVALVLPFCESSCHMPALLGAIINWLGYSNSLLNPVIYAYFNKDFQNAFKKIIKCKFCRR
Method in brief: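 Rat whole-brain membranes (minus brainstem and cerebellum) in 50 mM Tris pH 8.0 with 120 mM NaCl, 4 mM CaCl2, 4 mM MgCl2 and 10 μM pargyline. Rapid filtration, then scintillation counting. Nonspecific binding defined with 10 μM 5-HT. IC50 by semi-log plot and linear regression.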

Rattus norvegicus [16] = assay: Effect evaluated in vivo on 5-HTP accumulation in limbic system at a dose 50 umol/kg (s.c.); assay type: functional
Method in brief: (§3)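 Male Sprague-Dawley rats (200–300 g) were pretreated with reserpine 5 mg/kg sc 18 h before. Test compound was given sc at 5 mL/kg in neutral solution. 5-HT synthesis rate was indexed by […] 5-HTP accumulation after decarboxylase inhibition with NSD 1015, measured by HPLC-electrochemical detection. Dose-response used 4–6 dose levels, n = 4.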

Rattus norvegicus [17] = assay: Effect evaluated in vivo on 5-HTP accumulation in corpus striatum at a dose 0.80 umol/kg (p.o.); assay type: functional; method in brief: as §1
Rattus norvegicus [18] = assay: Effect evaluated in vivo on 5-HTP accumulation in NE-rich hemispheres at a 0.80 dose uM/kg(sc); assay type: functional; method in brief: as §1
Rattus norvegicus [19] = assay: Effect evaluated in vivo on 5-HTP accumulation in NE-rich hemispheres at a 3.1 dose uM/kg(sc); assay type: functional; method in brief: as §1
Rattus norvegicus [20] = assay: Effect evaluated in vivo on 5-HTP accumulation in corpus striatum at a dose 0.20 umol/kg (s.c.); assay type: functional; method in brief: as §1
Rattus norvegicus [21] = assay: Effect evaluated in vivo on 5-HTP accumulation in limbic system at a dose 3.1 umol/kg (s.c.); assay type: functional; method in brief: as §3
Rattus norvegicus [22] = assay: Effect evaluated in vivo on 5-HTP accumulation in corpus striatum at a dose 3.1 umol/kg (s.c.); assay type: functional; method in brief: as §1
Rattus norvegicus [23] = assay: Effect evaluated in vivo on 5-HTP accumulation in corpus striatum at a dose 12.5 umol/kg (p.o.); assay type: functional; method in brief: as §1
Rattus norvegicus [24] = assay: Effect evaluated in vivo on 5-HTP accumulation in NE-rich hemispheres after subcutaneous administration; assay type: functional; conditions: sc; method in brief: as §1
Rattus norvegicus [25] = assay: Effect evaluated in vivo on 5-HTP accumulation in NE-rich hemispheres at a 50 dose uM/kg(sc); assay type: functional; method in brief: as §1
Rattus norvegicus [26] = assay: Effect evaluated in vivo on 5-HTP accumulation in corpus striatum after perioral administration; assay type: functional; method in brief: as §1
Rattus norvegicus [27] = assay: Effect evaluated in vivo on 5-HTP accumulation in corpus striatum at a dose 3.1 umol/kg (p.o.); assay type: functional; method in brief: as §1
Rattus norvegicus [28] = assay: Effect evaluated in vivo on 5-HTP accumulation in limbic system after perioral administration; assay type: functional; method in brief: as §1
Rattus norvegicus [29] = assay: Effect evaluated in vivo on 5-HTP accumulation in limbic system at a dose 0.80 umol/kg (s.c.); assay type: functional; method in brief: as §3

D(2) dopamine receptor, sequence (P61169 whole entry): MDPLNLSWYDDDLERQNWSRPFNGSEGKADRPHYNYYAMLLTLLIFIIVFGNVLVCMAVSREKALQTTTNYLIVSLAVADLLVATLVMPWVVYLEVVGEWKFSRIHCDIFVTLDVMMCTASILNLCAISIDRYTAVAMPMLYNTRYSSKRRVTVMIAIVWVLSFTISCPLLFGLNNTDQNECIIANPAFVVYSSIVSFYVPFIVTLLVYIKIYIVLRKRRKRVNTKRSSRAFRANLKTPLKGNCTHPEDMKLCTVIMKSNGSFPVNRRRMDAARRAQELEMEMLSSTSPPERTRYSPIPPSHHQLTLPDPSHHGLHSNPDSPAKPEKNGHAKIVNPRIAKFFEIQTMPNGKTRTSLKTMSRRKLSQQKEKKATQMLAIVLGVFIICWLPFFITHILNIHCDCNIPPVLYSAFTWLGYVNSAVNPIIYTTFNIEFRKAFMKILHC

`CCCN1CCc2c(Br)ccc(OC)c2CC1` was tested, and the Control (Rattus norvegicus [1]) was 50%, the Locomotor activity (Rattus norvegicus [2]) was 108 and the Control (Rattus norvegicus [3]) was 102%. The ED50 (Rattus norvegicus [4]) was 2.7 µmol/kg, the Control (Rattus norvegicus [5]) was 108% and the Control (Rattus norvegicus [6]) was 76%. For the same compound, the ED50 (Rattus norvegicus [7]) was 21 µmol/kg, the Control (Rattus norvegicus [8]) was 88% and the Locomotor activity (Rattus norvegicus [9]) was 21. For the same compound, the Control (Rattus norvegicus [10]) was 50%, the Control (Rattus norvegicus [11]) was 48% and the Control (Rattus norvegicus [12]) was 130%. It also gave a Control (Rattus norvegicus [13]) of 90%, an IC50 (D(2) dopamine receptor) of 680 nM and an ED50 (Rattus norvegicus [14]) of 3.2 µmol/kg. It also gave an IC50 [15] of 28 nM, a Control (Rattus norvegicus [16]) of 48% and a Control (Rattus norvegicus [17]) of 112%. For the same compound, the Control (Rattus norvegicus [18]) was 111%, the Control (Rattus norvegicus [19]) was 83% and the Control (Rattus norvegicus [20]) was 117%. It also gave a Control (Rattus norvegicus [21]) of 69%, a Control (Rattus norvegicus [22]) of 71% and a Control (Rattus norvegicus [23]) of 77%. It also gave an ED50 (Rattus norvegicus [24]) of 5 µmol/kg, a Control (Rattus norvegicus [25]) of 43% and an ED50 (Rattus norvegicus [26]) of 14 µmol/kg. It also gave a Control (Rattus norvegicus [27]) of 96%, an ED50 (Rattus norvegicus [28]) of 13 µmol/kg and a Control (Rattus norvegicus [29]) of 118%.
